This is an account of results in ChEMBL document CHEMBL1140133, “Phosphoramidate dinucleosides as hepatitis C virus polymerase inhibitors” (J Med Chem, 2008).

Each structure is given as a SMILES string.

In series [1] the test system is Hepatitis C virus. Nature of the series: Inhibition of HCV 1b histidine tagged NS5B-delta55 polymerase-mediated RNA synthesis expressed in Escherichia coli BL21 cells assessed as decrease in accumulation of pppGC product. Also on record: species or system Hepatitis C virus subtype 1b. In short, it runs like this: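 Recombinant NS5B-Δ55 with C-terminal His6, purified. Mix holds 10 µM RNA template (3′ end of HCV minus strand), 100 µM α-32P-CTP, 50 µM GTP and inhibitor 0–500 µM. Started with 1 µM NS5B, 30 °C 15 min, EDTA/formamide quench. pppGC resolved on sequencing gel, phosphorimager-quantified; IC50 fitted, ≥3 experiments.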

Series [2] deals with Hepatitis C virus. Nature of the series: Antiviral activity against HCV 1b in human Huh-5-2 cells assessed as inhibition of viral replication after 72 hrs by luciferase assay. The series is classed as functional, organism-based, Hepacivirus hominis. Conditions: genotype 1b, Huh-5-2, 72 h. Put shortly: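 Huh-5-2 cells carrying HCV 1b subgenomic replicon (luciferase reporter), seeded 7000/well and left 24 h; five 5-fold serial dilutions from 50 µg/mL (~60 µM) added in medium without G418; 37 °C, 5% CO2, 72 h. Luciferase read after Glo-lysis; signal as % of untreated cultures, EC50 calculated. Interferon α-2a (500 IU) positive control.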

A short description of series [3]: Cytotoxicity against human Huh-5-2 cells after 3 days by MTS assay. The class given is cell-based. In short, it runs like this: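 Parallel Huh-5-2 replicon cultures seeded 7000 cells/well, treated the same way as the antiviral assay (five 5-fold dilutions from ~60 µM, no G418). Cell proliferation measured 3 days after compound addition by MTS bioreduction to formazan, read on a plate reader.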
In general terms: Tetrazolium dyes change colour on reduction, which living cells bring about.

Take `COCCNP(=O)(OC[C@H]1O[C@@H](n2ccc(N)nc2=O)[C@H](O)[C@@H]1O)O[C@H]1[C@@H](OC)[C@H](n2cnc3c(=O)[nH]c(N)nc32)O[C@@H]1CO` (stereo not given in full): the IC50 (usually the concentration at which inhibition is half-maximal) in the series on Hepatitis C virus [1] was more than 200 µM.
With `CO[C@@H]1[C@H](OP(=O)(NCCCCCC(=O)O)OC[C@H]2O[C@@H](n3ccc(N)nc3=O)[C@H](O)[C@@H]2O)[C@@H](COP(=O)(O)O)O[C@H]1n1cnc2c(=O)[nH]c(N)nc21` (stereo not given in full), the IC50 with Hepatitis C virus [1] came to 69 µM. Also, the EC50 (in general, the concentration giving half of the maximal effect) with Hepatitis C virus [2] turned out to be 41 µM. Also, the CC50 (usually the concentration that lowers cell viability or growth by half) at 72 h in series [3] is more than 60 µM.
The matching figures for `COCCNP(=O)(OC[C@H]1O[C@@H](n2ccc(N)nc2=O)[C@H](O)[C@@H]1O)O[C@H]1[C@@H](OC)[C@H](n2cnc3c(=O)[nH]c(N)nc32)O[C@@H]1COP(=O)(O)S` (stereo not given in full): 47 µM, more than 60 µM and more than 60 µM.
As to `CO[C@@H]1[C@H](OP(=O)(NCCCN(C)C)OC[C@H]2O[C@H](n3ccc(N)nc3=O)[C@H](O)[C@@H]2O)[C@H](COP(=O)(O)O)O[C@H]1n1cnc2c(=O)[nH]c(N)nc21` (stereo not given in full), the IC50 in the series with Hepatitis C virus [1] was more than 200 µM.
On to `CO[C@@H]1[C@H](OP(=O)(NCCCCCC(=O)O)OC[C@H]2O[C@@H](n3ccc(N)nc3=O)[C@H](O)[C@@H]2O)[C@@H](CO)O[C@H]1n1cnc2c(=O)[nH]c(N)nc21` (stereo not given in full), for which the IC50 in the series with Hepatitis C virus [1] was found to be 160 µM.
On to `COCCNP(=O)(OC[C@H]1O[C@@H](n2ccc(N)nc2=O)[C@H](O)[C@@H]1O)O[C@H]1[C@@H](OC)[C@H](n2cnc3c(=O)[nH]c(N)nc32)O[C@@H]1COP(=O)(O)O` (stereo not given in full), for which, in the series with Hepatitis C virus [1], the IC50 stood at 106 µM. In addition, in the series with Hepatitis C virus [2], the EC50 was more than 60 µM. For the same compound, in series [3], the CC50 at 72 h was more than 60 µM.
For `CO[C@@H]1[C@H](OP(=O)(NCCCCCC(=O)O)OC[C@H]2O[C@@H](n3ccc(N)nc3=O)[C@H](O)[C@@H]2O)[C@@H](COP(=O)(O)S)O[C@H]1n1cnc2c(=O)[nH]c(N)nc21` (stereo not given in full), the half-inhibitory concentration (IC50) in the series with Hepatitis C virus [1] stood at 52 µM. For the same compound, the EC50 in the series on Hepatitis C virus [2] stood at 38 µM. In series [3], this compound registered a CC50 at 72 h of more than 60 µM.
